Measurements taken from ChEMBL document CHEMBL1240439, “Synthesis and docking studies of novel benzopyran-2-ones with anticancer activity” (2010).

What was measured:
Assay type in all cases: functional
SF-295 = assay: Cytotoxicity against human SF295 cells assessed as cell growth at 10 uM after 48 hrs by sulforhodamine B assay; conditions: SF-295, 48 h, read-out: Activity
RPMI-8226 = assay: Cytotoxicity against human RPMI8226 cells assessed as cell growth at 10 uM after 48 hrs by sulforhodamine B assay; conditions: RPMI-8226, 48 h, read-out: Activity
MOLT-4 = assay: Cytotoxicity against human MOLT4 cells assessed as cell growth at 10 uM after 48 hrs by sulforhodamine B assay; conditions: MOLT-4, 48 h, read-out: Activity
NCI-H522 = assay: Cytotoxicity against human NCI-H522 cells assessed as cell growth at 10 uM after 48 hrs by sulforhodamine B assay; conditions: NCI-H522, 48 h, read-out: Activity
HT-29 = assay: Cytotoxicity against human HT-29 cells assessed as cell growth at 10 uM after 48 hrs by sulforhodamine B assay; conditions: HT-29, 48 h, read-out: Activity
UACC-62 = assay: Cytotoxicity against human UACC62 cells assessed as cell growth at 10 uM after 48 hrs by sulforhodamine B assay; conditions: UACC-62, 48 h, read-out: Activity
SR = assay: Cytotoxicity against human SR cells assessed as cell growth at 10 uM after 48 hrs by sulforhodamine B assay; conditions: read-out: Activity
T47D = assay: Cytotoxicity against human T47D cells assessed as cell growth at 10 uM after 48 hrs by sulforhodamine B assay; conditions: read-out: Activity
A549 = assay: Cytotoxicity against human A549 cells assessed as cell growth at 10 uM after 48 hrs by sulforhodamine B assay; conditions: A549, 48 h, read-out: Activity
HOP-92 = assay: Cytotoxicity against human HOP92 cells assessed as cell growth at 10 uM after 48 hrs by sulforhodamine B assay; conditions: HOP-92, 48 h, read-out: Activity
NCI-H322M = assay: Cytotoxicity against human NCI-H322M cells assessed as cell growth at 10 uM after 48 hrs by sulforhodamine B assay; conditions: read-out: Activity
SW-620 = assay: Cytotoxicity against human SW620 cells assessed as cell growth at 10 uM after 48 hrs by sulforhodamine B assay; conditions: SW-620, 48 h, read-out: Activity
MDA-MB-468 = assay: Cytotoxicity against human MDA-MB-468 cells assessed as cell growth at 10 uM after 48 hrs by sulforhodamine B assay; conditions: MDA-MB-468, 48 h, read-out: Activity
MDA-MB-231 = assay: Cytotoxicity against human MDA-MB-231 cells assessed as cell growth at 10 uM after 48 hrs by sulforhodamine B assay; conditions: MDA-MB-231, 48 h, read-out: Activity
[1] = Cytotoxicity against human Hs 578T cells assessed as cell growth at 10 uM after 48 hrs by sulforhodamine B assay; conditions: read-out: Activity
CCRF-CEM = assay: Cytotoxicity against human CCRF-CEM cells assessed as cell growth at 10 uM after 48 hrs by sulforhodamine B assay; conditions: read-out: Activity
A498 = assay: Cytotoxicity against human A498 cells assessed as cell growth at 10 uM after 48 hrs by sulforhodamine B assay; conditions: A498, 48 h
Malme-3M = assay: Cytotoxicity against human MALME-3M cells assessed as cell growth at 10 uM after 48 hrs by sulforhodamine B assay; conditions: read-out: Activity
MDA-MB-435 = assay: Cytotoxicity against human MDA-MB-435 cells assessed as cell growth at 10 uM after 48 hrs by sulforhodamine B assay; conditions: MDA-MB-435, 48 h, read-out: Activity
SK-MEL-5 = assay: Cytotoxicity against human SK-MEL-5 cells assessed as cell growth at 10 uM after 48 hrs by sulforhodamine B assay; conditions: SK-MEL-5, 48 h, read-out: Activity
UACC-257 = assay: Cytotoxicity against human UACC257 cells assessed as cell growth at 10 uM after 48 hrs by sulforhodamine B assay; conditions: UACC-257, 48 h, read-out: Activity
SF-268 = assay: Cytotoxicity against human SF268 cells assessed as cell growth at 10 uM after 48 hrs by sulforhodamine B assay; conditions: SF-268, 48 h, read-out: Activity
SF-539 = assay: Cytotoxicity against human SF539 cells assessed as cell growth at 10 uM after 48 hrs by sulforhodamine B assay; conditions: SF-539, 48 h, read-out: Activity
SNB-19 = assay: Cytotoxicity against human SNB19 cells assessed as cell growth at 10 uM after 48 hrs by sulforhodamine B assay; conditions: SNB-19, 48 h, read-out: Activity
[2] = Cytotoxicity against human lung cancer cells after 48 hrs by sulforhodamine B assay; conditions: Cancer cell lines
Outline: (§1)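 Cells plated at 5000–40,000/well according to doubling time, then held 24 h at 37 °C, 5% CO2, with time-zero plates TCA-fixed. DMSO stocks (400× top concentration) were diluted in medium containing 50 μg/ml gentamycin, giving five 10-fold or ½-log concentrations. After 48 h, adherent cells were fixed in 10% TCA and suspension cells in 16% TCA (final), stained with 0.4% SRB, read at 515 nm. GI50, TGI and LC50 were calculated per cell line.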

[3] = Cytotoxicity against human colon cancer cells after 48 hrs by sulforhodamine B assay; conditions: Cancer cell lines; outline: as §1
[4] = Cytotoxicity against human CNS cancer cells after 48 hrs by sulforhodamine B assay; conditions: Cancer cell lines
Outline: (§2)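 Cells were plated at 5000–40,000/well according to doubling time and preincubated 24 h at 37 °C, 5% CO2. Time-zero plates were TCA-fixed. DMSO stocks were diluted in medium with gentamycin to five concentrations (10-fold or ½ log series) plus control, then incubated 48 h. Adherent cells were fixed with cold TCA (suspension cells with 16% final), stained with SRB, and read at 515 nm. GI50, TGI and LC50 were calculated per line.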

[5] = Cytotoxicity against human ovarian cancer cells after 48 hrs by sulforhodamine B assay; conditions: Cancer cell lines; outline: as §1
[6] = Cytotoxicity against human renal cancer cells after 48 hrs by sulforhodamine B assay; conditions: Cancer cell lines; outline: as §1
HL-60(TB) = assay: Cytotoxicity against human HL-60(TB) cells after 48 hrs by sulforhodamine B assay; conditions: HL-60, 48 h
Outline: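 Cells plated at 5000–40,000/well by doubling time and held 24 h at 37 °C, 5% CO2, with TCA-fixed zero-time plates. Drug given as DMSO stock diluted in medium with 50 μg/ml gentamycin, five concentrations (10-fold or ½ log steps), for 48 h. Settled suspension cells fixed with TCA (final 16%), stained with 0.4% SRB, read at 515 nm. GI50, TGI and LC50 calculated.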

HCT-116 = assay: Cytotoxicity against human HCT116 cells after 48 hrs by sulforhodamine B assay; conditions: HCT-116, 48 h; outline: as §2
[7] = read-out: LC50 (the source's name)

Cc1cc(=O)n(C(=O)COc2ccc3c(-c4ccccc4)cc(=O)oc3c2C)[nH]1
growth at 10 µM (SF-295): -77.2% | growth at 10 µM (RPMI-8226): -18.2% | growth at 10 µM (MOLT-4): 22.7% | growth at 10 µM (NCI-H522): -39.2% | growth at 10 µM (HT-29): -44.2% | growth at 10 µM (UACC-62): -27.3% | growth at 10 µM (SR): 18.5% | growth at 10 µM (T47D): -1.54% | growth at 10 µM (A549): 0.69% | growth at 10 µM (HOP-92): -64.4% | growth at 10 µM (NCI-H322M): -24.7% | growth at 10 µM (SW-620): -65.9% | growth at 10 µM (MDA-MB-468): -8.13% | growth at 10 µM (MDA-MB-231): -30% | growth at 10 µM [1]: -4.17% | growth at 10 µM (CCRF-CEM): 13.5% | TGI (A498): 3.76 µM | growth at 10 µM (A498; read-out: Activity): -3.79% | growth at 10 µM (Malme-3M): -8.61% | growth at 10 µM (MDA-MB-435): -39.6% | growth at 10 µM (SK-MEL-5): -31.5% | growth at 10 µM (UACC-257): 6.57% | growth at 10 µM (SF-268): 2.94% | growth at 10 µM (SF-539): -78.2% | growth at 10 µM (SNB-19): 33.6% | GI50 [2]: 3.69 µM | TGI [2]: 37.4 µM | CC50 [2, 7]: 65.1 µM | GI50 [3]: 8.98 µM | TGI [3]: 32.6 µM | CC50 [3, 7]: 64.5 µM | GI50 [4]: 2.58 µM | TGI [4]: 8.85 µM | CC50 [4, 7]: 27.7 µM | GI50 [5]: 8.53 µM | TGI [5]: 28.7 µM | CC50 [5, 7]: 52 µM | GI50 [6]: 10.7 µM | TGI [6]: 21.4 µM | CC50 [6, 7]: 55.2 µM | TGI (HL-60(TB)): 2.62 µM | GI50 (HCT-116): 1.94 µM | TGI (HCT-116): 3.76 µM
